Screens: PubChem, several laboratories
BaF3 parental = counter-screen for JAK2V617F inhibitors: parental Ba/F3 viability inhibitors. inhibition, % at 5.6 µM. CellTiter-Glo ATP luminescence. 1.1% of 220,000 active;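 active = inhibition above a per-campaign cutoff, the mean inhibition of all tested compounds plus 3 SD, cut at about 27% in these data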;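 note: 0% = DMSO wells and 100% = JAK Inhibitor I control wells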
Ba/F3 V617F tox = loss of viability in JAK2V617F-driven Ba/F3 cells; 1.1% of 220,000 active; inhibition, % at 5.6 µM; Ba/F3 EpoR-JAK2V617F viability, ATP luminescence;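 active = inhibition above the campaign mean plus 3 SD over all tested compounds, cut at about 24% in these data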;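 note: cytokine-independent growth of Ba/F3 cells driven by EpoR plus mutant JAK2; 0% = DMSO-treated cells and 100% = JAK inhibitor I control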
bCat nuc transl = alters nuclear translocation of beta-catenin in HeLa cells; 0.3% of 190,000 active; nuclear translocation activity, % at 5 µM; immunofluorescence imaging;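 active = nuclear translocation activity above 50% at 5 µM, with a well cell count of 50 or more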;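 note: per-cell ratio of nuclear to cytoplasmic median beta-catenin stain intensity; plate controls were DMSO negative control for no effect and GSK-3 inhibitor IX positive control for full effect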
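Assay system: human HeLa cells, native beta-catenin; doses: 5 µM primary, 0.02–20 µM confirmation; incubation: compound treatment 24 h, 37°C, 5% CO2; technique: fluorescence imaging of beta-catenin antibody stain plus DAPI; measure: % activation, nuclear-to-cytoplasmic median beta-catenin signal ratio per cell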
MT stabilize HCS = stabilizes microtubules in HeLa cells. % tubulin-high responders, % at 10 µM. 0.83% of 200,000 active. HeLa tubulin immunostaining HCS, 24 h; share of cells brighter than vehicle mean+2SD. AID 2205;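 active = plate Z-score above 3 for both tubulin-high and condensed-nucleus cell shares, with cell loss under 80%, at 10 µM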;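 note: anti alpha tubulin signal scored within the nucleus-defined area of each cell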
KLF5 inh = kruppel-like factor 5 inhibition; DLD-1 KLF5 promoter-luciferase reporter, luminescence; inhibition, % at 5 µM; 0.23% of 290,000 active;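 active = inhibition above a per-plate limit of that plate's mean compound inhibition plus 3 SD, cut at about 60% in these data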;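 note: 0% = DMSO wells and 100% = LY294002 at 200 µM; higher means less KLF5 promoter-driven luciferase light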
IEC-6 tox = IEC-6 cytotoxicity, counter-screen for KLF5 inhibitors | AID 1825 | inhibition, % at 5 µM | luminescence viability | 0.78% of 290,000 active; in the data active = inhibition above about 22%;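 note: 0% = plate median of test compound wells and 100% = cytotoxic reference compound wells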
BaF3 parental 2 = parental Ba/F3 viability inhibition for JAK2V617F counter-screen; AID 1520; shares compounds with Ba/F3 V617F tox; CellTiter-Glo luminescence; cells kept alive by added IL-3; 31% of 580 active; inhibition, % at 5.6 µM;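 active = cell growth inhibition above the hit limit set in the earlier mutant JAK2 cell screen, cut at about 27% in these data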;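 note: plate controls were DMSO-treated cells for no effect and JAK Inhibitor I control wells for full effect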
JAK2V617F conf = confirmation: loss of viability in JAK2V617F-dependent Ba/F3 cells. shares compounds with Ba/F3 V617F tox. Ba/F3 EpoR-JAK2V617F viability, CellTiter-Glo luminescence. inhibition, % at 5.6 µM. 66% of 580 active. AID 1521;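 active = mean inhibition above the hit cutoff derived in the earlier primary screen, cut at about 25% in these data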;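 note: 0% = DMSO-treated cells and 100% = JAK inhibitor I control wells; higher means lower luminescence from reduced cell ATP and viability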
Numbers without * were called inactive; / = not tested or not shown. Compounds with a hit are over-represented: about 2.1% of the library has one in this group of screens.

SMILES	BaF3 parental	Ba/F3 V617F tox	bCat nuc transl	MT stabilize HCS	KLF5 inh	IEC-6 tox	BaF3 parental 2	JAK2V617F conf
O=C1C2CCCN2C(c2ccccc2)N1c1ccc(F)cc1 (centres undefined)	4	-3	-1	3	1	0	/	/
COc1ccccc1-c1cc(C(=O)Nc2cccnc2Cl)no1	/	/	/	/	-45	-4	/	/
Cc1cc(C)c(S(=O)(=O)NCc2nc3nc(C)cc(C)n3n2)c(C)c1	/	/	/	/	-9	8	/	/
Cc1ccc(S(=O)(=O)NCc2ccccc2)cc1C(=O)NCc1ccccn1	/	/	/	/	1	-3	/	/
COc1ccc(C)cc1NC(=O)C1CCN(C(=O)Cc2ccccc2)CC1	8	41*	1	3	1	2	0	4
Cc1ccc(NC(=S)N2CCN(C3CCCCC3)CC2)cc1	7	61*	1	3	-13	-7	24	40*
Cn1cnc([N+](=O)[O-])c1S(=O)(=O)c1ccc(Cl)cc1	-2	26*	/	2	-1	11	1	69*
CN1CCN(C(=S)Nc2ccc(Cl)cc2)CC1	14	27*	-3	3	-33	-8	23	46*
CCN(CC)C(=O)COc1ccc2c3c(c(=O)oc2c1)CCCC3	/	/	/	/	-39	2	/	/
COC(=O)c1cn(NC(=O)c2cc([N+](=O)[O-])ccc2F)c(=O)c2ccccc12	24	36*	3	4	32	6	41*	97*
C(=N\Nc1nc2ccccc2[nH]1)/c1cccc2nccnc12	3	50*	1	/	27	12	51*	63*
COc1cc(/C=C/C(=O)O)cc(S(=O)(=O)Nc2ccc3c(c2)CCC3)c1OC	/	/	/	/	-16	0	/	/
O=C1NC(c2ccc3c(c2)OCO3)Oc2ccccc21 (centres undefined)	-1	0	-4	2	4	0	/	/
O=C(CCc1ccccc1)Nc1ccc2c(c1)C(=O)OC2	/	/	/	/	-60	5	/	/
Cc1ccc(O)c(NC(=O)C2CCCCC2)c1	20	25*	-1	/	-23	0	18	50*
O=C1N/C(=C\c2ccccc2)c2ccccc21	20	38*	1	20*	-9	16	27	45*
COc1ccc(-c2[nH]ncc2CN2CCCO2)c(F)c1	5	4	-1	2	-21	0	/	/
Oc1ccc(/C=N/Nc2nc(N3CCCC3)nc(N3CCCC3)n2)cc1O	5	46*	0	2	-11	1	71*	98*
CC(=O)Oc1ccc(C(=O)Nc2ccccc2C(=O)Nc2ccc(C(=O)O)cc2)cc1	/	/	/	/	-26	-5	/	/
CC(C)(C)SCCNS(=O)(=O)c1ccccc1	-2	99*	-6	1	-2	0	-5	-12
CCCCCCCCCCCC(=O)NC1CCS(=O)(=O)C1 (centres undefined)	0	70*	0	7	-24	1	-4	0
CCOc1ccc(C(=O)N(Cc2ccc(OC)cc2)Cc2cc3cc(OC)ccc3[nH]c2=O)cc1	4	46*	1	2	-18	-3	-3	-3
CN(C)C(CNC(=O)CCc1c[nH]c2ccccc12)c1ccccc1 (centres undefined)	/	/	/	/	-25	2	/	/
CN(C)c1cccc(NC2=CC(=[N+]3CCOCC3)CC(C)(C)C2)c1	4	2	/	1	-18	-2	/	/
COc1cccc(N2CCN(C(=O)c3ccc(CS(=O)Cc4ccc(C)cc4)o3)CC2)c1 (centres undefined)	/	/	/	/	1	-6	/	/
SMILES	BaF3 parental	Ba/F3 V617F tox	bCat nuc transl	MT stabilize HCS	KLF5 inh	IEC-6 tox	BaF3 parental 2	JAK2V617F conf
Cc1[nH]c(=O)nc2c1CCC2	0	30*	0	5	-15	2	-7	-10
COc1ccc(NC(=O)C(Cl)=C(Cl)Cl)cn1	-3	1	0	6	4	12	/	/
CCc1nc(N=C(N)N)nc2ccccc12	17	28*	0	3	-46	3	13	53*
CCOC(=O)c1ccc(NC(=S)NCCC2=CCCCC2)cc1	-3	81*	3	5	5	3	-5	-14
N#CC1=C2SCC(O)(c3ccccc3)N2C(=O)CC1c1ccccc1F (centres undefined)	17	27*	/	47*	21	15	20	25*
O=C(N/N=C/c1cccnc1)c1cccc(NC(=O)c2cccc(Br)c2)c1	/	/	/	/	-14	6	/	/
Cc1ccc(C23CC4CC(CC(C(=O)N5CCN(C)CC5)(C4)C2)C3)cc1	-2	0	0	/	-24	-7	/	/
COCCNC(=O)Cc1c(C)c2c(cc(C)c3c(C)coc32)oc1=O	/	/	/	/	-52	0	/	/
Cc1ccc(C23CC4CC(CC(CC(=O)N5CCOCC5)(C4)C2)C3)cc1	5	97*	3	3	1	-2	3	16
OC1(c2ccc(Cl)c(Cl)c2)C[n+]2ccccc2N1Cc1ccccc1 (centres undefined)	3	34*	0	/	-10	0	12	48*
N#Cc1cccnc1N1CCN(C(=O)c2ccco2)CC1	-2	-1	0	/	18	-2	/	/
CCOC(=O)Cc1csc(NC(=O)NC2(C(F)(F)F)Oc3ccc(Cl)cc3O2)n1 (centres undefined)	18	30*	/	3	-44	1	2	44*
Cn1ncc(Cl)c1C(=O)Nc1ccc(CN2CCCCC2)cc1	/	/	/	/	-9	3	/	/
Cc1cc(S(=O)(=O)Nc2noc3ccccc23)ccc1F	/	/	/	/	-20	-5	/	/
O=C(Cn1cc[n+](Cc2ccccc2)c1)c1ccc([N+](=O)[O-])cc1	1	3	-3	3	-22	7	/	/
Cc1ccc(N(CC(=O)NCC2CCCO2)C(=O)CCC(=O)Nc2cc(C)on2)cc1 (centres undefined)	/	/	/	/	-13	1	/	/
CC(C)(C)C1C/C(=C/c2ccccn2)C(=O)/C(=C/c2ccccn2)C1 (centres undefined)	-5	0	/	52	4	4	/	/
O=c1oc2ccccc2c2c1ncn2CCN1CCOCC1	12	61*	2	2	-6	6	1	11
CC(=O)Oc1ccc(OC(C)=O)c(SCCCCCCl)c1	4	85*	1	5	-28	1	102*	97*
COc1ccc(CCN(C)C(=O)C2CCN(Cc3cccc(OC)c3OC)CC2)cc1OC	-1	31*	2	2	-23	2	-1	-2
O=C1CCCc2nc3c(cc21)C(O)Oc1c-3ccc2ccccc12 (centres undefined)	6	-1	0	2	-6	-2	/	/
O=C1C=CC(=O)N1CCNc1ncc(C(F)(F)F)cc1Cl	-1	48*	0	4	-3	17	-1	82*
